Here are results for one compound from ChEMBL document CHEMBL4382210, “Identification of novel benzothiopyranone compounds against Mycobacterium tuberculosis through scaffold morphing from benzothiazinones” (Eur J Med Chem, 2018).

A value given as a limit tells only on which side of the number the result lay.

Data set [1] has as its target T1, Cytochrome P450 1A2 (Homo sapiens, UniProt P05177).
T1 sequence (P05177 whole entry): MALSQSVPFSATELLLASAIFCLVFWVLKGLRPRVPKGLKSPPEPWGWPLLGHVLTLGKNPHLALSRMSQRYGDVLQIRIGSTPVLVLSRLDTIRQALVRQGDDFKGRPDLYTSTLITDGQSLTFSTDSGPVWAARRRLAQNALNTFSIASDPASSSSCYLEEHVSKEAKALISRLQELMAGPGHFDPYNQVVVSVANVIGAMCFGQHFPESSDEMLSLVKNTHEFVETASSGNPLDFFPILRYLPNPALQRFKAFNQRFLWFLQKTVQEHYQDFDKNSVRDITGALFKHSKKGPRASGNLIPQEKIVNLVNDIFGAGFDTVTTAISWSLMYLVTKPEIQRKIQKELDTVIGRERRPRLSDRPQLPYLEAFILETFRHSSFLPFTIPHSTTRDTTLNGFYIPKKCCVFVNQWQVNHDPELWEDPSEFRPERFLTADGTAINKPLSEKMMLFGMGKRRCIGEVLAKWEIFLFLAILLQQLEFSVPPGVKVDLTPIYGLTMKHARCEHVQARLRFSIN
As to the kind of experiment: Inhibition of CYP1A2 in human liver microsomes after 20 mins by LC-MS/MS analysis. The class given is ADME. An outline of the steps:
(§1)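 Compound at 0.1–50 µM incubated 20 min with human liver microsomes (0.2 mg/mL) and the CYP isoform, alongside isoform-specific probe substrates. Substrate remaining measured by LC-MS/MS at each concentration to derive IC50.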

Data set [2] can be described thus: Half life in human hepatocytes assessed per million cells at 1 uM incubated up to 120 mins by LC-MS/MS analysis. The class given is ADME, cell-based, Hepatocyte. An outline of the steps: (§2)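 Pooled male CD-1 mouse or pooled human hepatocytes at 1 million cells/mL final, compound at 1 µM. Incubated at 37 °C in a CO2 incubator with shaking (~100 rpm). Samples taken at 0, 15, 30, 60, 90 and 120 min and quenched with cold ACN/MeOH containing internal standard. Parent compound remaining measured by LC-MS/MS.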

The nature of data set [3]: AUC (0 to 24 hrs) in BALB/C mouse at 25 mg/kg, po by LC/TSQ quantum access mass spectrometry. Particulars: in vivo. The class given is ADME, organism-based. More on the design: time < 24 hr, dose 25 mg/kg, route oral. A digest of the protocol:
(§3)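 Male Balb/c mice (22–23 g), three per route. Single dose of 25 mg/kg p.o. (2.5 mg/mL in 0.5% carboxymethyl cellulose + 0.5% Tween 80) or 10 mg/kg i.v. (2.0 mg/mL in 20% HP-β-CD with 4 mol/L HCl). Blood sampled 5, 15, 30 min, 1, 2, 4, 7, 24 h. Plasma extracted with acetonitrile plus terfenadine internal standard, then LC-MS/MS on a C18 column. F = (AUCpo×dose_iv)/(AUCiv×dose_po).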

Data set [4] can be described thus: Elimination half life in BALB/C mouse at 10 mg/kg, iv by LC/TSQ quantum access mass spectrometry. It is filed as ADME, organism-based. Particulars: in vivo, read-out: beta t1/2 (converted). A digest of the protocol: as §3
Data set [5] is described as follows: Intrinsic clearance in CD-1 mouse hepatocytes assessed per million cells at 1 uM incubated up to 120 mins by LC-MS/MS analysis. As to conditions: read-out: CLH. The class given is ADME, cell-based, Hepatocyte. An outline of the steps:
as §2

Data set [6] in a line: Selectivity index, ratio of IC50 for human HepG2 cells to MIC=>90 for Mycobacterium tuberculosis H37Rv. The class given is toxicity. As to conditions: read-out: Selectivity Index.
The nature of data set [7]: Cmax in BALB/C mouse at 25 mg/kg, po by LC/TSQ quantum access mass spectrometry. The class given is ADME, organism-based. More on the design: dose 25 mg/kg, route oral. Particulars: in vivo. A digest of the protocol:
as §3

Data set [8] concerns the target Cytochrome P450 3A4 (Homo sapiens, UniProt P08684). The data set is described as follows: Inhibition of CYP3A4 in human liver microsomes after 20 mins by LC-MS/MS analysis. It is filed as ADME. A digest of the protocol: as §1
On the technique in general: Microsomes from liver hold many membrane-bound enzymes, among them those of drug oxidation.

Data set [9] in a line: AUC (0 to infinity) in BALB/C mouse at 25 mg/kg, po by LC/TSQ quantum access mass spectrometry. The class given is ADME, organism-based. More on the design: dose 25 mg/kg, time infinity, route oral. As to conditions: in vivo. An outline of the steps:
as §3

Data set [10] can be described thus: Acute toxicity in BALB/C mouse assessed as mouse survival at 2 g/kg, po administered as single dose measured during 7 days observation period. It is filed as organism-based. Particulars: in vivo, 2000 mg/kg, 168 h. A digest of the protocol:
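Female Balb/c mice (18–21 g), ten animals, given one oral dose of 2 g/kg. Survivors counted after 7 days of observation.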

Data set [11] has as its target Voltage-gated inwardly rectifying potassium channel KCNH2 (Homo sapiens, UniProt Q12809). As to the kind of experiment: Inhibition of human ERG expressed in HEK293 cells by whole-cell patch clamp assay. It is filed as cell-based. An outline of the steps: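 HEK293 cells stably transfected with hERG. Current recorded by whole-cell manual patch clamp at 25 °C, sampled at 10 kHz. Five concentrations tested (30, 10, 3.0, 1.0, 0.3 µM) in duplicate for IC50, with dofetilide as positive control.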
For orientation: In patch-clamp work, channel activity is measured electrically.

For data set [12], the system named is Mycobacterium tuberculosis. As to the kind of experiment: Antimicrobial activity against Mycobacterium tuberculosis H37Rv after 7 days by MABA. It is filed as functional. As to conditions: 168 h. A digest of the protocol: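 Strain H37Rv or clinical isolates grown to late log phase in 7H9-ADC-TG, washed, resuspended in PBS, filtered (8 µm) and frozen. On day 7 Tween 80 and alamar blue added, read 16–24 h later (ex 530/em 590). MIC = lowest concentration giving ≥90% fluorescence reduction versus bacterium-only controls.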

For data set [13], the target named is Cytochrome P450 2D6 (Homo sapiens, UniProt P10635). The data set is described as follows: Inhibition of CYP2D6 in human liver microsomes after 20 mins by LC-MS/MS analysis. The class given is ADME. A digest of the protocol:
as §1

Data set [14] can be described thus: Metabolic stability in CD-1 mouse liver microsomes assessed as parent compound remaining at 1 uM measured after 30 mins in presence of NADPH by LC-MS/MS analysis. As to conditions: read-out: Stability. It is filed as ADME, Microsome. A digest of the protocol:
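Male CD-1 mouse or pooled human liver microsomes (1 mg/mL protein), compound at 1 µM, 37 °C. Reaction started with 1 mM NADPH and quenched with cold ACN/MeOH containing internal standard. Parent remaining measured by LC-MS/MS; the 30-min value is normalised to time zero.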

Data set [15] in a line: MRT (0 to infinity) in BALB/C mouse at 25 mg/kg, po by LC/TSQ quantum access mass spectrometry. The class given is ADME, organism-based. As to conditions: in vivo. An outline of the steps:
as §3

The target in data set [16] is Cytochrome P450 2C9 (Homo sapiens, UniProt P11712). As to the kind of experiment: Inhibition of CYP2C9 in human liver microsomes after 20 mins by LC-MS/MS analysis. It is filed as ADME. A digest of the protocol: as §1
Cytochrome P450 2C9, sequence (P11712 whole entry): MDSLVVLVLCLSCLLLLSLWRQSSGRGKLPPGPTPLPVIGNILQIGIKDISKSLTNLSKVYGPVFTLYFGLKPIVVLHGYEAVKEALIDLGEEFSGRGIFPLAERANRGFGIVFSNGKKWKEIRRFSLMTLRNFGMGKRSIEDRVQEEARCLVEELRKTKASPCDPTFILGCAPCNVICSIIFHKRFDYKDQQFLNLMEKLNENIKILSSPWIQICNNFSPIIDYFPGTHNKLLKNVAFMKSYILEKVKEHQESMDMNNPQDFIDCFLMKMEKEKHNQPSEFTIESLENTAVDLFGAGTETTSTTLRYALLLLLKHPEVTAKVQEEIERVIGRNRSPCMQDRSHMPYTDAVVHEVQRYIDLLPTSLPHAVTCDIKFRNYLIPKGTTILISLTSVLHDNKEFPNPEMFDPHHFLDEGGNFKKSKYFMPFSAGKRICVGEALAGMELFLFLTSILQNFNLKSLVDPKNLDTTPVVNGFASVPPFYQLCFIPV
The nature of data set [17]: AUC (0 to infinity) in BALB/C mouse at 10 mg/kg, iv by LC/TSQ quantum access mass spectrometry. The class given is ADME, organism-based. Further details: dose 10 mg/kg, route intravenous, time infinity. Particulars: in vivo. An outline of the steps: as §3
Data set [18] concerns Mycobacterium tuberculosis. As to the kind of experiment: Antimicrobial activity against Mycobacterium tuberculosis H37Rv infected in BALB/C mouse assessed as bacterial burden in mouse lung at 100 mg/kg, po administered via gavage treated 5 times per week for 3 weeks starting from day 10 post infection (reference value: 7.102 +/- 0.152 log10CFU). It is filed as functional.

Data set [19] has as its system HepG2. The data set is described as follows: Cytotoxicity against human HepG2 cells assessed as reduction in cell viability after 48 hrs by MTT assay. It is filed as cell-based. Particulars: HepG2, 48 h. An outline of the steps: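 Vero or HepG2 cells in RPMI1640 with 10% FBS at 37 °C, 5% CO2, seeded at 4×10^5 cells/mL. Threefold dilutions at 64–0.26 µg/mL final for 48 h. Cells then washed with HBSS, MTT added for 4 h, absorbance read at 492 nm. IC50 taken relative to untreated control.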
A general note: Tetrazolium assays rely on reduction of a dye to a coloured formazan, in cell work by metabolically active cells.

Data set [20] is described as follows: Elimination half life in BALB/C mouse at 25 mg/kg, po by LC/TSQ quantum access mass spectrometry. It is filed as ADME, organism-based. Particulars: in vivo, read-out: beta t1/2 (converted). A digest of the protocol: as §3
Data set [21] in a line: Oral bioavailability in BALB/C mouse at 25 mg/kg by LC/TSQ quantum access mass spectrometry. The class given is ADME, organism-based. As to conditions: in vivo. A digest of the protocol:
as §3

Cytochrome P450 2D6, sequence (P10635 whole entry): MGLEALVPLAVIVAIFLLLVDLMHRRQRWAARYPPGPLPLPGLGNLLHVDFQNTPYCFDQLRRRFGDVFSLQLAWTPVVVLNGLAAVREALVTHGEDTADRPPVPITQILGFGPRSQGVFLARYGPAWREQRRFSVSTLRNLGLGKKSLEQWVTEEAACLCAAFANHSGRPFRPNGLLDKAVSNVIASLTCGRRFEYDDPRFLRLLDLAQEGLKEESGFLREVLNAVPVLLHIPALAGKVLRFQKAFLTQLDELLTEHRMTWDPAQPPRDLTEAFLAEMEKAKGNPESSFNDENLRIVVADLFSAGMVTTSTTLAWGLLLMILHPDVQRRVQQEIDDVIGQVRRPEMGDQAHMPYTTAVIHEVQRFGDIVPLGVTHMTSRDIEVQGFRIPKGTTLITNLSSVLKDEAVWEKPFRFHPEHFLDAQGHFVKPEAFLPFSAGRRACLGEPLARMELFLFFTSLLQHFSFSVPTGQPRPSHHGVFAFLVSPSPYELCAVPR
Cytochrome P450 3A4, sequence (P08684 whole entry): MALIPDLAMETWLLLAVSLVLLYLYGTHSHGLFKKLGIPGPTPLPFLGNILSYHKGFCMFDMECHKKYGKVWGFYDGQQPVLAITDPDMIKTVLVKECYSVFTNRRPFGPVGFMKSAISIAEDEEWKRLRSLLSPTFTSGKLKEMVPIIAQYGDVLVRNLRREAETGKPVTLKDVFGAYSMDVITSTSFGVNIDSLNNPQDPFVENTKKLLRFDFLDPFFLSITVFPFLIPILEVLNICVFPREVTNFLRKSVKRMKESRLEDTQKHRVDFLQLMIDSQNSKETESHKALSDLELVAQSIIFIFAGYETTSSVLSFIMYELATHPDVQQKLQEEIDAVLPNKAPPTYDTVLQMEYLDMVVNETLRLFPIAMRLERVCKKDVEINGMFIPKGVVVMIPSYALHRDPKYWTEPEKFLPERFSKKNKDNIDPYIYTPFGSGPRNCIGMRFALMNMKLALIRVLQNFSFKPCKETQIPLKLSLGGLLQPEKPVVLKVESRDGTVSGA
Voltage-gated inwardly rectifying potassium channel KCNH2, sequence (Q12809 whole entry): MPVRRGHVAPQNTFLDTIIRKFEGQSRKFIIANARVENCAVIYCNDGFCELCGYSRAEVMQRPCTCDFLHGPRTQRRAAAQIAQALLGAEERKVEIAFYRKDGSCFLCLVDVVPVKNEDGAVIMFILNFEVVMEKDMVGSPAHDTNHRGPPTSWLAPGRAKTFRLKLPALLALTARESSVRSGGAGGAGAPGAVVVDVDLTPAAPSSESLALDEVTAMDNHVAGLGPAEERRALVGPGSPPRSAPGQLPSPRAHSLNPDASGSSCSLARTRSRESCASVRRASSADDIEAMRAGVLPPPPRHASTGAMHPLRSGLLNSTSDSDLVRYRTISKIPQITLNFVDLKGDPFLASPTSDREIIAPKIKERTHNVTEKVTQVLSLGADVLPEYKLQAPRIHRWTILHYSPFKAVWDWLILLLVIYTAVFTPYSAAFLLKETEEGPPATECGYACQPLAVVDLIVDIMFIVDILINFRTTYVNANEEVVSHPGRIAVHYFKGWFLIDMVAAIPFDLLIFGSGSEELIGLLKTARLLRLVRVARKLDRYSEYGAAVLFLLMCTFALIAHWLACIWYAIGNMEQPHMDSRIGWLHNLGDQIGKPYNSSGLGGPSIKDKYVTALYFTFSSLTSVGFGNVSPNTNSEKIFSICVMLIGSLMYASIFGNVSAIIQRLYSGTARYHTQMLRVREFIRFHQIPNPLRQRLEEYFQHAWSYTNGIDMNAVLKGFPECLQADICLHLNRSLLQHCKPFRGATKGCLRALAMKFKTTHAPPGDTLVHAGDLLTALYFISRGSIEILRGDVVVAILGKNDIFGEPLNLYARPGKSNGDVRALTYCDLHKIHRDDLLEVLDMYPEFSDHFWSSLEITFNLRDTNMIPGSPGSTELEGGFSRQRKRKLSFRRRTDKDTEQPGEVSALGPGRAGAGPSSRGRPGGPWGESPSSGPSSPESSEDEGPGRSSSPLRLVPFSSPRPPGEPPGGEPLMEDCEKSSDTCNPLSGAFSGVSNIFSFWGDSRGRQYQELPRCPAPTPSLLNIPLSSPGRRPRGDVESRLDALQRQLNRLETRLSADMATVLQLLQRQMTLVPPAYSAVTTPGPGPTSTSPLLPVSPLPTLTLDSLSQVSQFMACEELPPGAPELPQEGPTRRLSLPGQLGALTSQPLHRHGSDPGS

For the compound `O=c1cc(N2CCN(CC3CCCCC3)CC2)sc2c([N+](=O)[O-])cc(C(F)(F)F)cc12`, the IC50 (commonly the concentration needed to halve the response being measured) is above 50 µM in data set [1]; above 50 µM in data set [8]; above 30 µM in [11]; above 50 µM in data set [13]; above 50 µM in data set [16]; above 64 µg/mL in data set [19]. In [2], this compound came in with a half-life at 1 µM of 3.73 h. Moreover, in data set [3], the AUC(0-t) – broadly, exposure summed from dosing to a finite time, without extrapolation to infinity – at 24 h was determined as 1580 ng·h/mL. Besides, the half-life in data set [4] was 6.54 h; in data set [20], 7.25 h. For the same compound, the hepatocyte CLint at 1 µM in data set [5] was 1.5 µL/min/1e6 cells. Moreover, in data set [6], the selectivity ratio was above 4000. For the same compound, in [7], the highest level (Cmax) was 588 ng/mL. Further, the AUC(0-inf) – broadly, total exposure, with the tail of the curve extrapolated – in data set [9] was 1700 ng·h/mL; in [17], 5180 ng·h/mL. Further, the Activity result in [10] is reported as “Non-Toxic”; in [18], 1.678 log10CFU. For the same compound, the MIC90 (as a rule, an inhibitory concentration at the 90% level, which refers to growth in some studies and to a panel of isolates in others) in data set [12] is below 0.016 µg/mL. In addition, in data set [14], the remaining at 0.5 h, 1 µM amounted to 61.5%. Moreover, in data set [15], the MRT inf (usually the average time that molecules of a dose stay in the body) was 6.59 h. For the same compound, the bioavailability – broadly, the share of a dose that reaches the circulation, judged against a reference dose that is usually intravenous – in data set [21] was 13.1%.
